# Compounds with a hit are over-represented: about 2.2% of the library has one in this group of screens.
# COUP-TFII inh = NR2F2 transcriptional activity inhibitors, primary screen, cell-based, luciferase reporter, HEK293T, luminescence | COUP transcription factor 2 (Homo sapiens), P24468 | HEK293T NGFI-A luciferase reporter | inhibition, % at 8.6 µM | 0.7% of 370,000 active;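 active = inhibition above a per-plate cutoff, mean inhibition of test wells between control levels plus 3 SD, cut at about 38% in these data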;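 also: cells cotransfected with COUP-TFII expression vector driving the NGFI-A reporter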
# SMARCA2 act = SMARCA2 (BRM) function activators, primary screen, cell-based, luminescence, high throughput | MG213 cells, MMTV-luciferase reporter, dexamethasone, overnight | activation, % at 9.1 µM | 1% of 370,000 active | AID 652017, 2013; in the data active = activation above about 7.8%
# NR2E3 ag-1 = NR2E3 agonists in two-hybrid cells, primary screen, cell-based, luminescence, CHO-S, Gal4-NCOR/VP16-NR2E3; Photoreceptor-specific nuclear receptor (Homo sapiens), Q9Y5X4; luciferase; inhibition of corepressor binding, % at 3.98 µM; 0.35% of 360,000 active;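 active = inhibition above the mean of all tested compounds plus 3 SD, cut at about 70% in these data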;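 also: higher means lower luciferase signal from less NR2E3 corepressor binding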
# NR2E3 ag-2 = inhibitors of NR2E3-RetCOR corepressor binding, primary screen, NR2E3 agonist project, biochemical, TR-FRET, GST-NR2E3, biotin-RetCOR; inhibition of corepressor binding, % at 4.78 µM; AID 2300, 2010; Photoreceptor-specific nuclear receptor (Homo sapiens), Q9Y5X4; 1536-well; 0.12% of 320,000 active;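 active = percent inhibition above the cutoff of mean plus 3 SD of all tested compounds, set per screening campaign, cut at about 20% in these data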
#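 System: GST-NR2E3 and biotin-RetCOR proteins; probe or stimulus: 7 nM biotin-RetCOR; doses: compound at 4.8 µM, single dose; schedule: Compound–protein incubation for 5 h at 4 °C; detection: time-resolved FRET; read-out: percent inhibition; controls: biotin wells as high control, 0.6% DMSO wells as low control; format: 1536-well plates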
# GalR3 antag = GalR3 antagonists in HEK293 cells, primary screen, cell-based, fluorescence readout | AID 651719, 2012 | Galanin receptor type 3 (Homo sapiens), O60755 | inhibition, % at 3 µM | HEK293 GalR3-CNG cAMP membrane potential fluorescence; galR3 body fused to GalR1 C-terminus | 0.44% of 360,000 active;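 active = inhibition above the screen-wide average plus 3 SD, cut at about 13% in these data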;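 also: forskolin and galanin both at EC90 stimulate the cells; cAMP rise reported by CNG channel membrane potential dye signal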
# Target sequence (O60755 1-299 limits assumed): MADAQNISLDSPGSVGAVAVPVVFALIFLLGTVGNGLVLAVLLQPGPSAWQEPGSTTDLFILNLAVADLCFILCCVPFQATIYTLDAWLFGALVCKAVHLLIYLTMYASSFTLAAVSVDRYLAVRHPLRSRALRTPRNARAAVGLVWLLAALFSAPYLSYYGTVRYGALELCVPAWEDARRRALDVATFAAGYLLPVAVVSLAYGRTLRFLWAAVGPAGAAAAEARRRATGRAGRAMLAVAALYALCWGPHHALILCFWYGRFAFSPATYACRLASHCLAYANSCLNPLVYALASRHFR
# SMARCA2 act conf = SMARCA2 (BRM) function activators, confirmation, cell-based, luminescence, triplicate | MG213 cells, MMTV-luciferase with dexamethasone, overnight; MG213 cells expressing E1A, Rb sequestered; DMSO wells 0%, reference activator 100% | activation, % at 9.1 µM | 30% of 3,500 active | shares compounds with SMARCA2 act | AID 652260, 2013;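 active = activation above its plate's cutoff, the mean activation of tested wells plus 3 SD, cut at about 7.9% in these data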
# VP16 Luc act = GAL4-VP16 luciferase reporter activation, counter-screen for SMARCA2 (BRM) activator project, cell-based, pG5luc, luminescence, high throughput; shares compounds with SMARCA2 act; HEK293 GAL4-VP16 pG5luc reporter; scaled: DMSO wells 0%, SAHA wells 100%; activation, % at 9.1 µM; 41% of 3,500 active;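 active = activation above the solvent-only control well mean plus 3 SD, averaged across control plates, cut at about 5.2% in these data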
# Numbers stand for hits; n = inactive; x = not tested or not shown.
SMILES,COUP-TFII inh,SMARCA2 act,NR2E3 ag-1,NR2E3 ag-2,GalR3 antag,SMARCA2 act conf,VP16 Luc act
CCOC(=O)CNC(=O)CSc1nc2ccccc2c(=O)n1-c1ccc(Cl)cc1,n,n,x,x,x,x,x
O=C(c1cc(-c2ccc(Cl)cc2)on1)N1CCCCCC1,n,10.5,n,n,n,8.1,9.2
C=CCN1[C@@H](C)COc2cccc(N3CCCC3)c2S1(=O)=O,n,n,x,x,x,x,x
Cc1ccc(-n2c(C)nc3c(cnn3-c3ccc(C)c(C)c3)c2=O)cc1C,n,n,n,n,n,x,x
Cc1ccc(C(=O)Nc2nnc(SCC(=O)N3CCCc4ccccc43)s2)cc1,n,9.3,n,n,n,n,8.4
O=C(Nc1ccccc1)c1nccn1Cc1ccc(F)cc1,n,9.9,n,n,n,n,n
c1ccc(CNc2ncnc3c2oc2ccccc23)nc1,n,n,n,n,n,x,x
COC(=O)[C@H](CC(C)C)N(CCCc1cn(Cc2ccc(C)cc2)nn1)S(=O)(=O)c1ccc(F)cc1Br,n,n,x,x,x,x,x
CCN(C(=O)COC(=O)/C(C#N)=C/c1ccc(N(C)C)cc1)C1CCS(=O)(=O)C1 (stereo not drawn),n,8.3,n,x,n,n,n
COC(=O)CCC(=O)N1CCC(Oc2cccc(C(=O)NCc3ccccn3)c2)CC1,n,8.3,n,x,n,n,n
CC(C)(C)CC(=O)O/N=C(\N)c1ccccn1,n,11,n,n,n,8.8,n
CCOC(=O)c1sc(-c2ccc(C)cc2)c(C#N)c1C,n,n,n,n,n,x,x
COc1ccccc1C(CC(=O)O)NS(=O)(=O)c1ccc2c(c1)N(C(C)=O)CC(C)O2 (stereo not drawn),n,10,n,n,n,n,n
CCCC1CCC2(CC1)CCC2OC(=O)Nc1cccc(C(F)(F)F)c1 (stereo not drawn),n,x,x,x,x,x,x
CCn1c(O)c(/C=N/N=C2CCCC2)c2ccc(C3=NNC(=O)CC3)cc21,n,n,n,n,n,x,x
COc1ccc(OCC(=O)N/N=C(\C)CC(=O)Nc2ccc(OC)cc2[N+](=O)[O-])cc1,n,8.7,n,n,n,n,n
CC(C)CCN1CC(C(=O)NCCC2=CCCCC2)CC1=O (stereo not drawn),n,8.1,n,n,n,n,n
COC(=O)c1ccc(-n2c(C)cc(C(=O)CSc3ccc(NC(C)=O)cc3)c2C)cc1,n,n,n,n,n,x,x
CC(=O)OC12CCCN(C1)/C(=C/c1ccc(Cl)cc1)C2 (stereo not drawn),n,n,x,x,x,x,x
CCN(CC)S(=O)(=O)c1cccc(C(=O)Nc2cc(C)cc(C)c2)c1,n,n,n,n,n,x,x
Cc1cc(-c2n[nH]c(=S)n2N=Cc2cccc(OCc3ccccc3)c2)n[nH]1,n,n,x,x,x,x,x
Cc1ccc(C(=O)CSc2nc3ccccc3c(=O)[nH]2)cc1,n,9.6,n,n,n,n,n
COc1ccc(-c2nc(-c3ccncc3)no2)cc1OC,n,12.3,n,n,n,n,8.8
CN(C)[C@@H]1CCN(c2ccc3c(c2)O[C@@H]2CCN(C2)S3(=O)=O)C1,n,n,x,x,x,x,x
CN[C@H]1C[C@H]2c3[nH]c4cccc(-c5cccc(F)c5)c4c3CCN2C(=O)[C@H]1[C@H](C)O,n,n,x,x,x,x,x
SMILES,COUP-TFII inh,SMARCA2 act,NR2E3 ag-1,NR2E3 ag-2,GalR3 antag,SMARCA2 act conf,VP16 Luc act
c1ccc(Cn2c(-c3ccco3)nc3nc4ccccc4nc32)cc1,n,n,n,n,n,x,x
COC(=O)C1CN(C2CCCC2)CCS(=O)(=O)N1Cc1cn(Cc2ccc(C)cc2)nn1 (stereo not drawn),n,n,x,x,x,x,x
CC1(C(=O)NS(=O)(=O)c2ccccc2C(F)(F)F)CCN1C(=O)CCc1cccs1 (stereo not drawn),n,8.7,n,x,n,n,n
CC(C)CCn1c(Sc2nc3ccccc3o2)nc2c1c(=O)[nH]c(=O)n2C,n,8.1,n,n,n,n,n
O=C(Nc1nnc(-c2cccnc2)s1)c1cnc2ccccc2c1,n,8.0,x,x,x,n,n
Cc1cc(NS(=O)(=O)c2ccc(NC(=O)Cc3ccc(Cl)c(Cl)c3)cc2)on1,n,n,x,x,x,x,x
O=C(NCC1COc2ccccc2O1)c1ccc(NC(=O)c2cccc(F)c2)cc1 (stereo not drawn),n,n,x,x,x,x,x
C=C(CN(C)C)C(=O)c1cc(OC)c(OC)cc1OC,n,16,n,x,n,n,n
Cc1ccc(-c2cnc3ccccc3n2)cc1C,n,8.2,n,n,n,n,9.4
Cc1cc(NC2CCCC2)n2nc(C)c(-c3ccccc3)c2n1,n,n,n,n,n,x,x
Cc1cc(-c2ccc(Br)s2)nc(-n2cccc2)n1,n,12,n,x,n,n,n
CCOc1ccc(NCC(=O)c2ccc(C)cc2)cc1,n,n,n,n,n,x,x
Cc1ccc(Nc2nnc(-c3ccccc3N)o2)cc1C,n,12,n,n,n,n,8.5
COc1ccc(-c2noc(-c3ccc4c(c3)OCO4)n2)cc1,n,14.5,n,n,n,15.4,9.3
Cc1ccccc1OCc1nc2ccccc2[nH]1,n,8.9,n,n,n,n,13.9
CC(C)CNC(=O)c1c(N)n(/N=C/c2ccccn2)c2nc3ccccc3nc12,n,8.5,n,n,n,n,n
COc1ccc(-c2cc(C(=O)c3c(N)n(C)c(=O)n(C)c3=O)c3ccccc3n2)cc1,n,8.2,n,n,n,8.8,7.3
CCN1CC(c2ccccc2)C(c2ccc(Cl)cc2)=N1 (stereo not drawn),n,8.3,n,n,n,n,n
Cc1ccc(NC(=O)N2CCCCCC2)c(C)c1,n,9.6,n,x,n,n,n
Cc1ccccc1CN1CCCCC(NC(=O)c2ccc(F)c(F)c2)C1=O (stereo not drawn),n,n,x,x,x,x,x
COc1ccc(-c2c3c(=O)n(C)c(=O)n(C)c3cn2-c2ccccc2O)cc1,n,n,n,n,n,x,x
COc1ccccc1Cn1c(-c2ccco2)nc2nc3ccccc3nc21,n,8.6,n,n,n,n,n
COc1ccc(-c2cn(-c3ccc(C)cc3)c(=O)n2CC(=O)Nc2ccc(OC)cc2OC)cc1,n,8.8,n,n,n,n,n
CN(/N=C/c1cccnc1)c1cnc2ccccc2n1,n,9.0,n,n,n,19,11

# Source: PubChem BioAssay (The Scripps Research Institute Molecular Screening Center)
